Results: ChEMBL document CHEMBL1132966, “Conformationally constrained analogues of diacylglycerol (DAG). 16. How much structural complexity is necessary for recognition and high binding affinity to protein kinase C?” (J Med Chem, 2000)

What was measured:
[1] = target: T1, Protein kinase C alpha type (Homo sapiens, UniProt P17252)
[2] = target: T1, Protein kinase C alpha type; assay: Binding Affinity against protein kinase C alpha
C3H 10T1/2 = assay: Tested for inhibition of EGF(epidermal growth factor) to C3H10T1/2 cells.; type: functional; conditions: Mus musculus, read-out: ED50 (the source's name)
Procedure, shortened: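 C3H10T1/2 cells were plated at 2.5×10^5/well in MEM with 10% FBS and grown 2 days at 37 °C, 5% CO2. Cells were pretreated 60 min at 37 °C with ligand in MEM/BSA/25 mM BES pH 7.2 (DMSO <0.1% final). Cells were lysed in NaOH and bound counts measured. Background was taken with 1 μg/well unlabeled EGF. Six concentrations were run in triplicate, and ID50 is the mean of three experiments.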

[3] = test system: Panel NCI-60 (60 carcinoma cell lines); assay: Tested for growth inhibition against MG-MID(full panel of cells); type: functional; conditions: Homo sapiens
Procedure, shortened: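 MG-MID is the calculated mean of the GI50 concentrations (M) across the entire NCI cell panel. Each GI50 is the interpolated concentration (M) giving 50% growth inhibition.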

COLO 205 = assay: Tested for growth inhibition against COLO 205 cells.; type: functional; conditions: Homo sapiens
Procedure, shortened: (§1)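 GI50 is interpolated from the NCI cell-panel screen. It is the concentration (M) at which percentage growth is inhibited by 50% in the named line.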

K562 = assay: Tested for growth inhibition against Leukemia K-562 cells.; type: functional; conditions: Homo sapiens
Procedure, shortened: as §1

Homo sapiens = species on record: Homo sapiens; assay: Tested for growth inhibition against Breast Hs 578.T.; type: functional
Procedure, shortened: as §1

Ki [2] | SMILES | EC50 (C3H 10T1/2) | also measured
11 nM | CCCCCCCC/C=C\CCCCCCC/C=C1/C[C@](/C=C/C(=O)OC)(CO)OC1=O | 330 nM | ED50 [1]: 1070 nM
51 nM | CCCC(=O)OCC1(CO)C/C(=C\C=C(C(C)C)C(C)C)C(=O)O1 (centres undefined) | – | –
7.3 nM | CCCCC/C=C1/CC(CO)(COC(=O)CC(C(C)C)C(C)C)OC1=O (centres undefined) | 130 nM | ED50 [1]: 340 nM
5.9 nM | CCCCCC(=O)OCC1(CO)C/C(=C/CC(C(C)C)C(C)C)C(=O)O1 (centres undefined) | 2220 nM | ED50 [1]: 2330 nM
11 nM | CCCCCC(=O)OCC1(CO)C/C(=C\CC(C(C)C)C(C)C)C(=O)O1 (centres undefined) | – | –
5.5 nM | CCCCC/C=C1\CC(CO)(COC(=O)CC(C(C)C)C(C)C)OC1=O (centres undefined) | – | –
13 nM | CCCCCCCCC/C=C1/CC(CO)(COC(=O)CC(C(C)C)C(C)C)OC1=O (centres undefined) | 370 nM | GI50 [3]: 4700 nM; ED50 [1]: 430 nM; GI50 (COLO 205): 71 nM; GI50 (K562): 140 nM; GI50 (Homo sapiens): 58 nM
123 nM | CC(=O)OCC1(CO)C/C(=C/CC(C(C)C)C(C)C)C(=O)O1 (centres undefined) | – | –
164 nM | C/C=C1/CC(CO)(COC(=O)CC(C(C)C)C(C)C)OC1=O (centres undefined) | – | –
9.5 nM | CCCCCCCCC/C=C1\CC(CO)(COC(=O)CC(C(C)C)C(C)C)OC1=O (centres undefined) | – | –
3.5 nM | CCCCCCCC(=O)OC[C@]1(CO)C/C(=C/CC(C(C)C)C(C)C)C(=O)O1 | – | –
54 nM | CCCC(=O)OCC1(CO)C/C(=C\CC(C(C)C)C(C)C)C(=O)O1 (centres undefined) | – | –
28 nM | CCC/C=C1\CC(CO)(COC(=O)CC(C(C)C)C(C)C)OC1=O (centres undefined) | – | –
390 nM | CC(=O)OCC1(CO)C/C(=C/C=C(C(C)C)C(C)C)C(=O)O1 (centres undefined) | – | –
2.3 nM | CCCCCCCCCC(=O)OCC1(CO)C/C(=C/CC(C(C)C)C(C)C)C(=O)O1 (centres undefined) | 1170 nM | GI50 [3]: 44000 nM; ED50 [1]: 660 nM; GI50 (COLO 205): 18000 nM; GI50 (K562): 9200 nM; GI50 (Homo sapiens): 27000 nM
– | CC(C)C(C/C=C1\CC(CO)(COC(=O)CC(C(C)C)C(C)C)OC1=O)C(C)C (centres undefined) | 140 nM | ED50 [1]: 680 nM; GI50 (COLO 205): 1600 nM; GI50 (K562): 1500 nM; GI50 (Homo sapiens): 12000 nM

Ki [2] | SMILES | EC50 (C3H 10T1/2) | also measured
5.9 nM | CCCCCCCC(=O)OC[C@]1(CO)C/C(=C\CC(C(C)C)C(C)C)C(=O)O1 | – | –
6.6 nM | CCCCCCCCCC(=O)OCC1(CO)C/C(=C\CC(C(C)C)C(C)C)C(=O)O1 (centres undefined) | – | –
– | CC(C)C(C/C=C1/CC(CO)(COC(=O)CC(C(C)C)C(C)C)OC1=O)C(C)C (centres undefined) | 170 nM | GI50 [3]: 3200 nM; ED50 [1]: 550 nM; GI50 (COLO 205): 25 nM; GI50 (K562): 21 nM; GI50 (Homo sapiens): 26 nM
24 nM | CCC/C=C1/CC(CO)(COC(=O)CC(C(C)C)C(C)C)OC1=O (centres undefined) | – | –
3.5 nM | CCCCCCOC(=O)/C=C/[C@]1(CO)C/C(=C/CC(C(C)C)C(C)C)C(=O)O1 | 140 nM | ED50 [1]: 950 nM
68 nM | CCCC(=O)OCC1(CO)C/C(=C/C=C(C(C)C)C(C)C)C(=O)O1 (centres undefined) | – | –
8.4 nM | CCCCCC(=O)OCC1(CO)C/C(=C\C=C(C(C)C)C(C)C)C(=O)O1 (centres undefined) | – | –
29.5 nM | CCCCCCOC(=O)/C=C/[C@]1(CO)C/C(=C\CC(C(C)C)C(C)C)C(=O)O1 | – | –
138 nM | C/C=C1\CC(CO)(COC(=O)CC(C(C)C)C(C)C)OC1=O (centres undefined) | – | –
12 nM | CCCCCC(=O)OCC1(CO)C/C(=C/C=C(C(C)C)C(C)C)C(=O)O1 (centres undefined) | – | –
– | CCCC(=O)O[C@@H]1[C@@H](C)[C@@]2(O)[C@@H](C=C(CO)C[C@]3(O)C(=O)C(C)=C[C@@H]23)[C@@H]2C(C)(C)[C@]12OC(=O)CCC | 20 nM | –
– | CC(=O)O[C@@]12C[C@@H](C)[C@@]3(O)[C@@H](C=C(CO)C[C@]4(O)C(=O)C(C)=C[C@@H]34)[C@@H]1C2(C)C [PROSTRATIN] | – | GI50 [3]: 7000 nM; GI50 (COLO 205): 1900 nM; GI50 (Homo sapiens): 790 nM
19 nM | CCCC(=O)OCC1(CO)C/C(=C/CC(C(C)C)C(C)C)C(=O)O1 (centres undefined) | 820 nM | ED50 [1]: 1950 nM
359 nM | CC(=O)OCC1(CO)C/C(=C\CC(C(C)C)C(C)C)C(=O)O1 (centres undefined) | – | –
409 nM | CC(=O)OCC1(CO)C/C(=C\C=C(C(C)C)C(C)C)C(=O)O1 (centres undefined) | – | –
